High-throughput results: PubChem, several laboratories
Sampled rows, rich in hits. Any-hit rate of the full collection: about 2.1%.
VIM-2 inh: inhibitors of Pseudomonas aeruginosa VIM-2 metallo-beta-lactamase | purified VIM-2, nitrocefin hydrolysis, epi-absorbance fluorescence | inhibition, % at 5.6 µM | 290,000 compounds, 0.89% hits | AID 1527;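 active = inhibition above the mean of all tested compounds plus 3 SD, cutoff set per screening run, cut at about 7.5% in these data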;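 note: red hydrolysis product quenches plate fluorescence so inhibitors raise well fluorescence; 0% = enzyme with DMSO and 100% = DMSO without enzyme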
CRFR2-BP ag: agonists of human CRF-binding protein/CRF-R2 receptor complex; HEK293 CRF-R2/CRF-BP, calcium dye fluorescence (FLIPR); percent of saturating CRF peptide response; activation, % at 13.2 µM; 350,000 compounds, 0.46% hits; AID 588473;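 active = activation of at least 50%, plus an integration ratio under a set limit after plate pattern correction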;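 note: plate controls were neutral control wells without compound for no effect and CRF at EC100 for full effect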
CRFR2-BP antag: blocks CRF-induced signaling of the CRF-BP/CRF-R2 complex; HEK293 CRF-R2/CRF-BP, CRF-induced calcium fluorescence; inhibition, % at 11.8 µM; 350,000 compounds, 0.59% hits; AID 588475;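 active = inhibition of the ligand-induced calcium signal above about 50% at the single tested concentration, limit read from the data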
TRPML3 ag: activates the human TRPML3 channel; HEK293 TRPML3-YFP, Fluo-8 calcium fluorescence; 100% = the carbachol control signal; activation, % at 3 µM; Q8TDD5; AID 1448; 220,000 compounds, 0.29% hits;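 active = activation above its plate's cutoff, the mean activation of the plate's test wells plus 3 SD, cut at about 12% in these data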;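 note: 0% = DMSO only wells and 100% = carbachol wells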
Target sequence (Q8TDD5 whole entry, looked up): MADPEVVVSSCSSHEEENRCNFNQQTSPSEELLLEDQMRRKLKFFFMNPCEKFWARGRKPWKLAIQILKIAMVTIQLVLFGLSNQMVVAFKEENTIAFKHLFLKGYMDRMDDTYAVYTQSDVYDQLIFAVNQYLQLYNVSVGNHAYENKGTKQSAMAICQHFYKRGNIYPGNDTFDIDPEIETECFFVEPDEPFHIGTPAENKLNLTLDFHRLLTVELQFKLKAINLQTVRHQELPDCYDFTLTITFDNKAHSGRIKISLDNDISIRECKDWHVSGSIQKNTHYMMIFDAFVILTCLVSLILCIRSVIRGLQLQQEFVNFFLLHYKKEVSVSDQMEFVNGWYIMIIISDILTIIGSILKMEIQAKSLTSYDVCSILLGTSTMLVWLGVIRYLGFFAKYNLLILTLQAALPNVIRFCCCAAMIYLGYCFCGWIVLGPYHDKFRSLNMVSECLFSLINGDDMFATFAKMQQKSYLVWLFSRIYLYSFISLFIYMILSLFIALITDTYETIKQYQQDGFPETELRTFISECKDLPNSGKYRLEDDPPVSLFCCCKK
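Test system – HEK293 line with stable expression of human TRPML3-YFP channel · Control set – carbachol 87 µM final as high control (100%), DMSO as low control (0%) · Signal – Fluo-8 calcium dye fluorescence, ex 470-495, em 515-575 nm · Incubation – 1-h 37 °C dye load, 5-s basal, 120-s post-compound reads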
zfTRPN1 agonist: agonists of zebrafish TRPN1 channel; 220,000 compounds, 0.18% hits; activation, % at 3 µM; HEK293 zebrafish TRPN1-YFP, Fluo-8 calcium fluorescence; 100% = response to 87 µM carbachol;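 active = activation above its plate's cutoff, the mean activation of test wells on that plate plus 3 SD, cut at about 19% in these data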;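 note: 0% = DMSO alone and 100% = 87 µM carbachol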
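Control set: carbachol 87 µM as high control, DMSO as low control; system: HEK293 stable line with zebrafish TRPN1-YFP; read-out: % activation versus carbachol response; detection: intracellular calcium fluorescence with Fluo-8; doses: single test compound dose, 3 µM nominal, 0.3% DMSO; schedule: dye 1 h 37 °C plus 30 min RT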
IMP-1 inh: inhibitors of Pseudomonas aeruginosa IMP-1 metallo-beta-lactamase | purified IMP-1, nitrocefin hydrolysis, epi-absorbance fluorescence | inhibition, % at 5.6 µM | 290,000 compounds, 0.45% hits | AID 1556;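 active = inhibition above the mean plus 3 SD of all compounds in the same screening run, cut at about 4.5% in these data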;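 note: 0% = IMP-1 with DMSO and 100% = DMSO wells lacking enzyme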
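System: purified IMP-1 / Input: IMP-1 dispensed at 0.2 nM / Medium: 50 mM HEPES pH 7.1, 50 µM ZnSO4, 0.05% Brij 35 / Timing: 15 min enzyme–compound preincubation, then 25 min nitrocefin reaction, 25 °C / Technique: plate fluorescence quenching by hydrolysis product, ex 480/em 530 nm / Repeats: singlicate testing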
Starred values were filed as active, the others as inactive; / = no result given.

SMILES	VIM-2 inh	CRFR2-BP ag	CRFR2-BP antag	TRPML3 ag	zfTRPN1 agonist	IMP-1 inh
NC(=O)C1CCN(C2=C(NS(=O)(=O)c3ccc(Br)cc3)C(=O)c3ccccc3C2=O)CC1	5.5	-4.4	7.2	/	/	-0.8
COc1ccc(NC(=O)CCC(=O)NCc2ccco2)c([N+](=O)[O-])c1	-2.9	-1.0	4.5	/	/	-2.6
CCCCn1nc(C(=O)Nc2ccccc2N2CCCC2)c2ccccc2c1=O	/	-2.1	-30.9	/	/	/
CC(=O)NC1=NN(C(C)=O)C(C)(c2ccc(Br)cc2)S1 (centres undefined)	-2.2	3.7	-14.0	1.3	1.8	-0.7
CC1(C)CC(=O)C=C(c2ccc(F)nc2)C1	/	0.2	4.0	/	/	/
C[C@H](CO)N1C[C@H](C)[C@@H](CN(C)C(=O)Nc2ccc(C(F)(F)F)cc2)Oc2ccc(NS(=O)(=O)c3ccccc3)cc2C1=O	/	2.1	-4.2	/	/	/
CCOc1ccccc1-n1c(SCC(=O)N(CC)CC)nnc1-c1ccccn1	-1.2	-0.2	-18.6	0.3	0.3	5.7*
CCOC(=O)/C(=N\Nc1ccccc1[N+](=O)[O-])c1csc(N)n1	-3.5	-0.2	10.2	0.4	0.1	-2.3
N#Cc1ccccc1Sc1ccccc1N	-1.4	-7.0	56.5*	-1.1	-2.3	-1.5
Cc1cc(SCC(=O)Nc2c(C)n(C)n(-c3ccccc3)c2=O)n2c(nc3ccccc32)c1C#N	22.5*	/	/	1.0	-0.2	-1.5
COc1ccc(C)cc1NC(=O)COC(=O)c1c(-c2ccccc2)noc1C	/	1.0	14.3	/	/	/
Cc1[nH]c(=O)c(C#N)cc1-c1csc(-c2ccccc2)n1	-2.0	-5.6	51.0*	/	/	-0.7
Cc1[nH]c(SCC(=O)c2c(N)n(C)c(=O)n(C)c2=O)nc1Cc1ccccc1	/	0.5	-17.4	/	/	/
CCN(CC)CCCNC(=O)c1cc2c(-c3cccc(OC)c3)nn(C)c2s1	7.7	0.3	-5.1	/	/	-5.0
Cc1ccc(C)c(S(=O)(=O)N2CCCCC2CCNC(=O)C(=O)NCc2ccccc2)c1 (centres undefined)	/	0.8	8.0	/	/	/
CC1CCN(C(=O)COC(=O)c2cccc(S(=O)(=O)N3CCOCC3)c2)CC1	/	-1.2	6.9	/	/	/
COc1cc(C2C(C(=O)c3ccc(C)o3)=C(O)C(=O)N2c2cc(C)on2)cc(Br)c1O (centres undefined)	-0.2	-2.5	-17.9	2.3	4.5	-1.5
Clc1cccc(Cl)c1-c1nnc2cccc(Cl)n12	-0.1	0.1	-3.6	0.7	1.4	-1.5
CN(C)S(=O)(=O)c1ccc(Cl)c(NC(=O)CNC2(C)CCS(=O)(=O)C2)c1 (centres undefined)	/	-0.8	113.3*	/	/	/
CCOC(=O)N1CCN(C2=C(NS(=O)(=O)c3ccc(Br)cc3)C(=O)c3ccccc3C2=O)CC1	/	-4.5	27.8	/	/	/
CC(C)(CNC(=O)c1cc(Cl)c(O)c(Cl)c1)N1CCCCC1	-3.4	-3.2	55.4*	/	/	-2.1
CCCc1ccc(C(=O)NC(=O)c2ccccc2O)cc1	-3.5	50.7*	26.7	10.9	20.2*	-2.1
COc1cc(Cl)c(C)cc1NC(=O)CSc1ccccc1	-1.2	-0.1	37.6	-1.1	-3.4	-2.6
COc1ccc(C(=O)Cn2cnc3ccccc3c2=O)c(OC)c1	-0.8	54.1*	-38.0	/	/	-1.9
COC(=O)COc1ccc(Oc2nc(SC)nc(N(C)C)n2)nn1	0.6	55.4*	-54.5	-0.2	0.5	0.0
SMILES	VIM-2 inh	CRFR2-BP ag	CRFR2-BP antag	TRPML3 ag	zfTRPN1 agonist	IMP-1 inh
O=c1ccncn1C1OC(CO)C(O)C1O (centres undefined)	/	1.9	6.7	/	/	/
CC(C)c1cc(NCCOCCO)n2c(nc3ccccc32)c1C#N	11.9*	-2.3	4.1	/	/	-0.5
COc1ccc(NC(=O)Nc2ccc(O)c3ccccc23)cc1	/	-4.7	50.4*	/	/	/
O=c1[nH]c2ccc(S(=O)(=O)Nc3ccc(Cl)cc3)cc2[nH]1	0.1	-2.7	0.1	/	/	-0.6
COC(=O)c1cc(Sc2c(Cl)cccc2Cl)ccn1	4.0	-0.3	-3.2	-1.2	-2.8	-0.7
CCC(C)Nc1nc(-c2ccccn2)nc2ccccc12 (centres undefined)	8.2*	-5.0	-17.8	/	/	3.4
